Assay results taken from ChEMBL document CHEMBL1157314, “Antibacterial, partially acetylated oligorhamnosides from Cleistopholis patens” (2006).
≈ marks a conversion by molar mass, not a printed value. Calls of active or inactive are those of the source. The rule behind the calls is not given here.

Key:
Assay type in all cases: functional
[1] = tested on: Staphylococcus aureus; assay: Antibacterial activity against linezolid-resistant Staphylococcus aureus 106-12591A isolate after 24 hrs by broth microdilution method
In short: (§1)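 Broth microdilution following NCCLS M7-A6 (2003), with inoculum at the recommended densities. Isolates were placed into panel wells with an autoinoculator and grown in cation-adjusted Mueller-Hinton broth at 35°C in ambient air for overnight to 24 h. Panels were read by eye, and the MIC was taken as no visible growth.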

[2] = tested on: Staphylococcus aureus; assay: Antibacterial activity against methicillin-resistant Staphylococcus aureus ATCC 33591 after 24 hrs by broth microdilution method; conditions: for MIC: ATCC 33591, 24 h; in short: as §1
[3] = tested on: Staphylococcus aureus; assay: Antibacterial activity against methicillin-resistant Staphylococcus aureus 78-13607A after 24 hrs by broth microdilution method; in short: as §1
[4] = tested on: Staphylococcus aureus; assay: Antibacterial activity against oxacillin-susceptible Staphylococcus aureus ATCC 29213 after 24 hrs by broth microdilution method; conditions: ATCC 29213, 24 h; in short: as §1
[5] = tested on: Staphylococcus aureus; assay: Antibacterial activity against oxacillin-resistant Staphylococcus aureus ATCC 33591 after 24 hrs by broth microdilution method; conditions: ATCC 33591, 24 h; in short: as §1
[6] = tested on: Staphylococcus epidermidis; assay: Antibacterial activity against oxacillin-susceptible Staphylococcus epidermidis isolate 12-1788A isolate after 24 hrs by broth microdilution method
[7] = tested on: Staphylococcus haemolyticus; assay: Antibacterial activity against oxacillin-resistant Staphylococcus haemolyticus 107-1240C isolate after 24 hrs by broth microdilution method; in short: as §1
[8] = tested on: Enterococcus faecalis; assay: Antibacterial activity against ampicillin and vancomycin-susceptible Enterococcus faecalis ATCC 29212 after 24 hrs by broth microdilution method; conditions: ATCC 29212, 24 h; in short: as §1
[9] = tested on: Enterococcus faecium; assay: Antibacterial activity against ampicillin and vancomycin-resistant Enterococcus faecium 24-45A isolate after 24 hrs by broth microdilution method; in short: as §1
[10] = tested on: Streptococcus pneumoniae; assay: Antibacterial activity against penicillin-intermediate resistant Streptococcus pneumoniae ATCC 49619 after 24 hrs by broth microdilution method; conditions: ATCC 49619, 24 h; in short: as §1
[11] = tested on: Streptococcus pneumoniae; assay: Antibacterial activity against penicillin-resistant Streptococcus pneumoniae 33-50B isolate after 24 hrs by broth microdilution method; in short: as §1
[12] = tested on: Corynebacterium jeikeium; assay: Antibacterial activity against Corynebacterium jeikeium 15-196A isolate after 24 hrs by broth microdilution method
In short: (§2)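 Broth microdilution following NCCLS M7-A6 (2003) inocula; isolates transferred aseptically into panel wells with an autoinoculator; cation-adjusted Mueller-Hinton broth; incubated overnight to 24 h at 35°C in ambient air; panels read by eye, MIC taken as lowest concentration with no visible growth.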

[13] = tested on: Bacillus cereus; assay: Antibacterial activity against Bacillus cereus 24-59A isolate after 24 hrs by broth microdilution method
[14] = tested on: Streptococcus pyogenes; assay: Antibacterial activity against erythromycin-resistant Streptococcus pyogenes 91-8747 isolate after 24 hrs by broth microdilution method; in short: as §1
[15] = tested on: Streptococcus mitis; assay: Antibacterial activity against penicillin-resistant Streptococcus mitis 61-2900C isolate after 24 hrs by broth microdilution method; in short: as §1
[16] = tested on: Pseudomonas aeruginosa; assay: Antibacterial activity against sPseudomonas aeruginosa ATCC 27853 after 24 hrs by broth microdilution method; conditions: ATCC 27853, 24 h; in short: as §2
[17] = tested on: Escherichia coli; assay: Antibacterial activity against sEscherichia coli ATCC 25922 after 24 hrs by broth microdilution method; conditions: ATCC 25922, 24 h; in short: as §2
[18] = tested on: Staphylococcus aureus; assay: Antibacterial activity against mupirocin-resistant Staphylococcus aureus 4-90A isolate after 24 hrs by broth microdilution method; in short: as §1
[19] = tested on: Staphylococcus aureus; assay: Antibacterial activity against quinupristin/dalfopristin-resistant Staphylococcus aureus 300-12053A isolate after 24 hrs by broth microdilution method; in short: as §1
[20] = tested on: Staphylococcus; assay: Antibacterial activity against mupirocin-resistant coagulase negative Staphylococcus 63-18A isolate after 24 hrs by broth microdilution method; in short: as §1
[21] = tested on: Staphylococcus; assay: Antibacterial activity against quinupristin/dalfopristin-resistant coagulase negative Staphylococcus 90-10840A isolate after 24 hrs by broth microdilution method; in short: as §1
[22] = tested on: Staphylococcus; assay: Antibacterial activity against coagulase negative linezolid-resistant Staphylococcus 82-1645A isolate after 24 hrs by broth microdilution method; in short: as §1
[23] = tested on: Enterococcus faecalis; assay: Antibacterial activity against vancomycin-resistant Enterococcus faecalis 48-22D isolate with vanA phenotype after 24 hrs by broth microdilution method; in short: as §1
[24] = tested on: Enterococcus faecalis; assay: Antibacterial activity against vancomycin-resistant Enterococcus faecalis 82-876D with vanB phenotype isolate after 24 hrs by broth microdilution method; in short: as §1
[25] = tested on: Enterococcus faecalis; assay: Antibacterial activity against linezolid-resistant Enterococcus faecalis 15-5341 isolate after 24 hrs by broth microdilution method; in short: as §1
[26] = tested on: Enterococcus faecalis; assay: Antibacterial activity against gentamycin and streptomycin-resistant Enterococcus faecalis 39-11D isolate after 24 hrs by broth microdilution method; in short: as §1
[27] = tested on: Enterococcus faecium; assay: Antibacterial activity against vancomycin-resistant Enterococcus faecium 103-1232D isolate with vanB phenotype after 24 hrs by broth microdilution method; in short: as §1
[28] = tested on: Enterococcus faecium; assay: Antibacterial activity against vancomycin-resistant Enterococcus faecium 15-206A isolate with vanA phenotype after 24 hrs by broth microdilution method; in short: as §1
[29] = tested on: Enterococcus faecium; assay: Antibacterial activity against linezolid-resistant Enterococcus faecium 11-4103A isolate after 24 hrs by broth microdilution method; in short: as §1
[30] = tested on: Enterococcus faecium; assay: Antibacterial activity against quinupristin/dalfopristin-resistant Enterococcus faecium 65-1208A isolate after 24 hrs by broth microdilution method; in short: as §1
[31] = tested on: Bacillus sp.; assay: Antibacterial activity against tetracycline-resistant Bacillus sp. 107-1461D isolate after 24 hrs by broth microdilution method; conditions: Bacillus sp. (in: firmicutes); in short: as §1
[32] = tested on: Bacillus sp.; assay: Antibacterial activity against trimethoprim/sulfamethaxazole-resistant Bacillus sp. 67-1057A isolate after 24 hrs by broth microdilution method; conditions: Bacillus sp. (in: firmicutes); in short: as §1
[33] = tested on: Bacillus sp.; assay: Antibacterial activity against erythromycin-resistant Bacillus sp. 32-2406A isolate after 24 hrs by broth microdilution method; conditions: Bacillus sp. (in: firmicutes); in short: as §1
[34] = tested on: Streptococcus pneumoniae; assay: Antibacterial activity against multidrug resistant Streptococcus pneumoniae 68-2307B isolate after 24 hrs by broth microdilution method; in short: as §1
[35] = tested on: Streptococcus pneumoniae; assay: Antibacterial activity against erythromycin and clindamycin-resistant Streptococcus pneumoniae 4-38B isolate after 24 hrs by broth microdilution method; in short: as §1
[36] = tested on: Streptococcus pneumoniae; assay: Antibacterial activity against erythromycin-resistant and clindamycin-susceptible Streptococcus pneumoniae 35-405B isolate after 24 hrs by broth microdilution method; in short: as §1
[37] = tested on: Streptococcus pneumoniae; assay: Antibacterial activity against levofloxacin-resistant Streptococcus pneumoniae 2-2784A isolate after 24 hrs by broth microdilution method; in short: as §1
[38] = tested on: Corynebacterium sp.; assay: Antibacterial activity against doxycyclin-resistant Corynebacterium sp. 105-1513C isolate after 24 hrs by broth microdilution method; in short: as §1
[39] = tested on: Corynebacterium sp.; assay: Antibacterial activity against streptomycin-resistant Corynebacterium sp. 61-5454A isolate after 24 hrs by broth microdilution method; in short: as §1
[40] = tested on: Corynebacterium sp.; assay: Antibacterial activity against rifampin-resistant Corynebacterium sp. 58-9161A isolate after 24 hrs by broth microdilution method; in short: as §1
[41] = tested on: Streptococcus; assay: Antibacterial activity against erythromycin and clindamycin-resistant beta-haemolytic sStreptococcus 91-526D isolate after 24 hrs by broth microdilution method; in short: as §1
[42] = tested on: Streptococcus; assay: Antibacterial activity against erythromycin-resistant and clindamycin-susceptible beta-haemolytic sStreptococcus 109-820D isolate after 24 hrs by broth microdilution method; in short: as §1
[43] = tested on: Streptococcus; assay: Antibacterial activity against levofloxacin-resistant beta-haemolytic sStreptococcus 19-756A isolate after 24 hrs by broth microdilution method; in short: as §1
[44] = tested on: Streptococcus; assay: Antibacterial activity against mupirocin-resistant viridans group sStreptococcus 32-2395A isolate after 24 hrs by broth microdilution method; in short: as §1
[45] = tested on: Streptococcus; assay: Antibacterial activity against levafloxacin-resistant viridans group Streptococcus 107-6380A isolate after 24 hrs by broth microdilution method; in short: as §1
[46] = tested on: Streptococcus; assay: Antibacterial activity against linezolid-resistant viridans group Streptococcus 27-2832A isolate after 24 hrs by broth microdilution method; in short: as §1
[47] = tested on: Streptococcus; assay: Antibacterial activity against multidrug-resistant viridans group Streptococcus 58-1602D isolate after 24 hrs by broth microdilution method; in short: as §1

CCCCCCCCCCCCO[C@@H]1O[C@@H](C)[C@H](O[C@@H]2O[C@@H](C)[C@H](OC(C)=O)[C@@H](O[C@@H]3O[C@@H](C)[C@H](OC(C)=O)[C@@H](O)[C@H]3OC(C)=O)[C@H]2O)[C@@H](O)[C@H]1O
MIC [1]: 2 µg/mL (≈ 2.66 µM)
MIC [2]: 8 µg/mL (≈ 10.7 µM)
MIC [3]: 8 µg/mL (≈ 10.7 µM)
MIC [4]: 2 µg/mL (≈ 2.66 µM)
MIC [5]: 2 µg/mL (≈ 2.66 µM)
MIC [6]: 4 µg/mL (≈ 5.33 µM)
MIC [7]: 4 µg/mL (≈ 5.33 µM)
MIC [8]: 4 µg/mL (≈ 5.33 µM)
MIC [9]: 2 µg/mL (≈ 2.66 µM)
MIC [10]: 8 µg/mL (≈ 10.7 µM)
MIC [11]: 8 µg/mL (≈ 10.7 µM)
MIC [12]: > 32 µg/mL
MIC [13]: 2 µg/mL (≈ 2.66 µM)
MIC [14]: 8 µg/mL (≈ 10.7 µM)
MIC [15]: 8 µg/mL (≈ 10.7 µM)
MIC [16]: > 32 µg/mL
MIC [17]: > 32 µg/mL
MIC [18]: 2 µg/mL (≈ 2.66 µM)
MIC [19]: 2 µg/mL (≈ 2.66 µM)
MIC [20]: 2 µg/mL (≈ 2.66 µM)
MIC [21]: 2 µg/mL (≈ 2.66 µM)
MIC [22]: 2 µg/mL (≈ 2.66 µM)
MIC [23]: 2 µg/mL (≈ 2.66 µM)
MIC [24]: 2 µg/mL (≈ 2.66 µM)
MIC [25]: 2 µg/mL (≈ 2.66 µM)
MIC [26]: 2 µg/mL (≈ 2.66 µM)
MIC [27]: 2 µg/mL (≈ 2.66 µM)
MIC [28]: 2 µg/mL (≈ 2.66 µM)
MIC [29]: 2 µg/mL (≈ 2.66 µM)
MIC [30]: 2 µg/mL (≈ 2.66 µM)
MIC [31]: 2 µg/mL (≈ 2.66 µM)
MIC [32]: 2 µg/mL (≈ 2.66 µM)
MIC [33]: 2 µg/mL (≈ 2.66 µM)
MIC [34]: 4 µg/mL (≈ 5.33 µM)
MIC [35]: 4 µg/mL (≈ 5.33 µM)
MIC [36]: 4 µg/mL (≈ 5.33 µM)
MIC [37]: 4 µg/mL (≈ 5.33 µM)
MIC [38]: 8 µg/mL (≈ 10.7 µM)
MIC [39]: 8 µg/mL (≈ 10.7 µM)
MIC [40]: 8 µg/mL (≈ 10.7 µM)
MIC [41]: 4 µg/mL (≈ 5.33 µM)
MIC [42]: 4 µg/mL (≈ 5.33 µM)
MIC [43]: 4 µg/mL (≈ 5.33 µM)
MIC [44]: 4 µg/mL (≈ 5.33 µM)
MIC [45]: 4 µg/mL (≈ 5.33 µM)
MIC [46]: 4 µg/mL (≈ 5.33 µM)
MIC [47]: 4 µg/mL (≈ 5.33 µM)

CC[C@H]1OC(=O)[C@H](C)[C@@H](O[C@H]2C[C@@](C)(OC)[C@@H](O)[C@H](C)O2)[C@H](C)[C@@H](O[C@@H]2O[C@H](C)C[C@H](N(C)C)[C@H]2O)[C@](C)(O)C[C@@H](C)C(=O)[C@H](C)[C@@H](O)[C@]1(C)O [ERYTHROMYCIN]
MIC [2]: > 8 µg/mL
MIC [3]: 0.25 µg/mL (≈ 0.341 µM)

CC(=O)NC[C@H]1CN(c2ccc(N3CCOCC3)c(F)c2)C(=O)O1
Activity [2]: Active
Activity [3]: Active

CCCCCCCCCCCCO[C@@H]1O[C@@H](C)[C@H](O[C@@H]2O[C@@H](C)[C@H](OC(C)=O)[C@@H](O[C@@H]3O[C@@H](C)[C@H](OC(C)=O)[C@@H](O[C@@H]4O[C@@H](C)[C@H](O)[C@@H](OC(C)=O)[C@H]4O)[C@H]3OC(C)=O)[C@H]2O)[C@@H](O)[C@H]1O
MIC [2]: 8 µg/mL (≈ 8.52 µM)
MIC [3]: 16 µg/mL (≈ 17 µM)

Cc1onc(-c2ccccc2)c1C(=O)N[C@@H]1C(=O)N2[C@@H]1SC(C)(C)[C@@H]2C(=O)O [OXACILLIN]
MIC [2]: > 8 µg/mL
MIC [3]: 8 µg/mL (≈ 19.9 µM)

C/C(=C\C(=O)OCCCCCCCCC(=O)O)C[C@@H]1OC[C@H](C[C@@H]2O[C@H]2[C@@H](C)[C@H](C)O)[C@@H](O)[C@H]1O
Activity [2]: Active
Activity [3]: Active
